Screens (PubChem)
TAG inh – inhibitors of triacylglycerol accumulation, primary screen, cell-based, uHTS, fluorescence, H9c2 | H9c2 cells, Nile Red lipid (TAG) fluorescence; cells loaded with 200 µM oleic acid | inhibition, % at 12.5 µM | 230,000 tested, 0.66% active | AID 651582, 2012;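 active means pattern-corrected inhibition of lipid staining of at least 50% with the nuclear-stain viability signal not falling by more than 50%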;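 further: 0% = DMSO wells and 100% = triacsin C control wells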
Beta2AR agonist – beta2AR agonists driving receptor internalization, primary screen, cell-based, FAP fluorogen, flow cytometry; response, % (test concentration not listed); Am2.2-beta2AR cells; 340,000 tested, 0.43% active; Beta-2 adrenergic receptor (Homo sapiens), P07550;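 active means response above a set limit, near 3 SD of response in nonfluorescent compounds, cut at about 42% in these data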
Hep lipid drop – inhibitors of hepatocyte lipid droplet formation, primary screen, imaging, high-throughput imaging, BODIPY stain; AML12 mouse hepatocytes, oleate lipid droplets; inhibition, % at 6.5 µM; 240,000 tested, 0.4% active;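 active means lipid droplet intensity inhibited by at least 50%, with more than 500 cells counted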
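Assay system: AML12 mouse liver cells | Compound: 6.5 µM single-point dosing | Schedule: Overnight exposure | Technique: Fluorescence imaging, 20x objective, two fields per well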
Arr AP2 block – inhibitors of beta-arrestin/AP2 binding, primary screen, biochemical, GPCR trafficking, flow cytometry. inhibition, % at 10 µM. FITC-arrestin peptide / GST-AP2 beads; AP2 beta2 appendage carries R879A mutation. beta-arrestin 1 C-terminal peptide binding to AP2 beta2-adaptin appendage (human). AID 504490, 2011. 340,000 tested, 0.31% active;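 active means inhibition above a set limit, near 3 SD of compounds lacking own fluorescence, cut at about 54% in these data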;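 further: plate controls were DMSO wells for no effect and 5 µM unlabelled arrestin peptide for full effect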
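Assay system: GST-AP2 R879A bound to glutathione beads, E. coli-expressed; Medium: PBS with 0.05% Tween 20 and 0.1% BSA; Also added: fluorescein-tagged arrestin peptide at 50 nM final; Timing: 12 min plus 1 h, RT; Measured by: flow cytometry, FL1 (488/535 nm); Evaluation: percent drop in bead-associated FITC signal.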
GRK2 aptamer HTS – compounds blocking aptamer binding on GRK2 – biochemical, human GRK2, bead flow cytometry, HTS, primary screen; inhibition of aptamer binding, % at 10 µM; AID 488847, 2010; FAM-aptamer displacement from GRK2; Beta-adrenergic receptor kinase 1 (Homo sapiens), P25098; 330,000 tested, 0.59% active;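 active means inhibition of aptamer binding above 40%, roughly 3 SD of noise, on plates passing a quality check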;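 further: median bead fluorescence of bound FAM aptamer so fluorescent compounds give negative values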
NTR1 ag – agonists of human NTR1, primary screen, imaging, U2OS cells, beta-arrestin-GFP, high content. Neurotensin receptor type 1 (Homo sapiens), P30989. NTR1-U2OS beta-arrestin-GFP spot imaging, agonist mode. activation, % at 20 µM. 330,000 tested, 0.17% active. AID 493036, 2011;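 active means activation at or above 40% of the spot to cytoplasm intensity ratio, with at least 20 cells analyzed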;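 further: 0% = DMSO without peptide and 100% = 100 nM NTR1 peptide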
Target sequence (P30989 whole entry, looked up): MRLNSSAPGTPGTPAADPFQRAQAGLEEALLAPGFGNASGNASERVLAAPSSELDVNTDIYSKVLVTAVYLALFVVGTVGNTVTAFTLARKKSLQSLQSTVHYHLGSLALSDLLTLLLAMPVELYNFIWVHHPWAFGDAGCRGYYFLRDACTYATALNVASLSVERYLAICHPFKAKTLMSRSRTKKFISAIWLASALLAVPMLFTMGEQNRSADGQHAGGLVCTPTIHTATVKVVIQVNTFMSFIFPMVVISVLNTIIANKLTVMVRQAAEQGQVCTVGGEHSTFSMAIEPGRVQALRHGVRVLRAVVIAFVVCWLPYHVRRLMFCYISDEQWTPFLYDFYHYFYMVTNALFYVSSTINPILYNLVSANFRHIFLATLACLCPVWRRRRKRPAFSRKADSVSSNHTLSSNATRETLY
Beta2AR ag CP1 – beta2AR agonists via receptor internalization, confirmation, cell-based, FAP fluorogen, flow cytometry, single point, cherry pick 1; shares compounds with Beta2AR agonist; Am2.2-beta2AR cells, FAP surface receptor; active compounds read low; percent response (surface receptor), % at 10 µM; 1,100 tested, 25% active; AID 540358, 2011;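 active means surface receptor percent response at or below 58%, roughly 3 SD from nonfluorescent compounds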
B2AR FAP counter – counter-screen for beta-2AR agonists: fluorescence in Am2.2 cells; shares compounds with Beta2AR agonist; FAP fluorogen flow cytometry, fluorescence counterscreen; active compounds read low; calls only at 10 µM; 1,100 tested, under 10 active; AID 588765;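 active means percent response below a set limit in fluorescence channel 1 and below 50% in channel 8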
Numbers without * were called inactive; i = inactive; x = no result given. This is a sample that favours compounds with a hit; in the whole collection about 2% have one here.

SMILES	TAG inh	Beta2AR agonist	Hep lipid drop	Arr AP2 block	GRK2 aptamer HTS	NTR1 ag	Beta2AR ag CP1	B2AR FAP counter
COc1ccc(CC(=O)Nc2c(C(=O)N3CCN(c4ncccn4)CC3)oc3ccccc23)cc1	x	8	3	7	0	0	x	x
Cc1cccc(C)c1NC(=O)CN1CCN(CCCC(c2ccc(F)cc2)c2ccc(F)cc2)CC1	31	20	x	0	0	21	104	i
COc1ccccc1C(=O)Nc1ccc2c(c1)nc(CN1CCN(C(C)=O)CC1)n2C	x	53*	1	29	0	-1	113	i
O=C(O)c1cc(NC(=O)c2cccc(N3C(=O)c4ccccc4C3=O)c2)cc(C(=O)O)c1	7	8	1	20	0	0	110	i
CN(C(=O)c1ccccc1-c1ncc[nH]1)C1CCCN(Cc2ccccc2F)C1 (configuration not stated)	1	10	-15	-7	0	-1	x	x
COc1ccc(C(C)=O)cc1CC(=O)N(Cc1ccccc1)c1ccccc1	x	45*	-12	-3	1	-1	58	i
O=c1[nH]c(C2CCN(S(=O)(=O)c3ccc4c(c3)OCCO4)CC2)nc2c1nnn2Cc1ccc(F)cc1	x	9	-2	-4	0	0	x	x
COc1ccc(/C(O)=C2\C(=O)C(=O)N(c3cc(C)on3)C2c2ccccc2OC)cc1 (configuration not stated)	5	50*	-6	4	1	0	112	i
Cc1cc(S(=O)(=O)N2CCOCC2)ccc1OCC(=O)Nc1ccc(Br)cc1F	x	1	-2	9	1	-2	108	i
Cc1cc(N2CCN(C(=O)c3ccco3)CC2)n2nc(-c3cccc(Cl)c3)cc2n1	x	42*	x	24	4	10	109	i
COc1ccc(CC(=O)OCC(=O)c2ccc(S(=O)(=O)N3CCCCC3)cc2)cc1	-230	-3	x	7	3	0	x	x
COc1ccc(S(=O)(=O)NC(=O)C2(C)CCN2C(=O)Cc2cccc3ccccc23)cc1 (configuration not stated)	2	x	x	x	x	x	x	x
COc1ccc(-c2nc3c4ccccc4ccn3c2CN2CCOCC2)cc1OC	21	53*	13	16	1	2	41*	i
CC(C)(C)N(Cc1ccccc1)C(=O)COC(=O)CCN1C(=O)C2CC=CCC2C1=O (configuration not stated)	-6	-5	x	-6	x	-1	x	x
Cc1cccc(Nc2n[nH]c(C)c2[N+](=O)[O-])c1	x	64*	-9	1	6	0	114	i
COc1ccc([C@H]2/C=C\CN(C(=O)c3ccc(C)cc3)[C@@H](C)C(=O)N2Cc2ccc(F)cc2)cc1	9	15	x	0	0	7	106	i
CC1=C(C#N)C(=O)N(C2CCS(=O)(=O)C2)C(=O)/C1=C\c1ccc(C)o1 (configuration not stated)	x	x	1	x	31	1	x	x
CCOCCCNC(=O)CN1CCN(Cc2ccc(Cl)cc2)C1=O	x	0	x	10	0	2	x	x
Cc1ccc(S(=O)(=O)Nc2ccncc2)c(C)c1N(C)S(=O)(=O)c1ccc(F)cc1	-10	84*	-3	-6	0	-1	106	i
COC(=O)c1ccc(C(=O)OC)c(-n2c(=O)c3ccccc3c3ccccc3c2=O)c1	x	54*	-1	3	1	26	105	i
O=C(CN(CC1CCCO1)C(=O)CNS(=O)(=O)c1ccc(F)cc1)NCc1ccc(F)cc1 (configuration not stated)	x	-1	-9	16	0	0	x	x
Cc1ccc(Cl)cc1N1CCN(C(=O)Cc2c(C(=O)O)[nH]c3ccc(Cl)cc23)CC1	-13	75*	4	0	0	0	113	i
Cn1c(SCC(=O)NCC2CCCO2)ncc(C(=O)Nc2ccc(F)cc2)c1=O (configuration not stated)	-6	46*	x	37	0	8	98	i
COc1cccc(NC(=O)Nc2nnc(COCCO)s2)c1	15	x	x	x	x	x	x	x
CC(C)(C)NC(=S)NNC(=O)c1cccc(Br)c1	-13	-11	6	3	1	4	113	i
SMILES	TAG inh	Beta2AR agonist	Hep lipid drop	Arr AP2 block	GRK2 aptamer HTS	NTR1 ag	Beta2AR ag CP1	B2AR FAP counter
CC(=O)N1CCN(C(=O)CCCNC(=O)c2ccc(Cl)cc2)CC1	12	-4	-6	4	4	0	x	x
COC(=O)c1ccc(N2CCN(C)CC2)c(NC(=O)c2sc3ccccc3c2Cl)c1	45	71*	x	7	0	x	82	i
COc1ccc(NC(=O)c2cc(-c3ccncc3)nc3ccc(Br)cc23)cc1OC	48	97*	-1	37	0	4	90	i
COc1ccc(NC(=O)Nc2cccc(C)n2)c(OC)c1	x	7	-5	12	6	1	x	x
CC1(C)CC(=O)C2=C(C1)N(c1ccc(F)cc1)C(=O)C2(NC(=O)c1ccccc1F)C(F)(F)F (configuration not stated)	x	-4	2	4	0	-2	x	x
Cc1ccc(NC(=O)C(c2ccc(Cl)cc2)N2CCCCC2)cc1 (configuration not stated)	-94	47*	x	0	x	x	36*	i
COc1ccc(C2/C=C\CN(C(=O)c3ccccc3)[C@H](Cc3ccccc3)C(=O)N2Cc2ccc(F)cc2)cc1 (some centres not stated)	6	12	-4	5	2	1	105	i
CC(NC(=O)c1cc(COc2ccc3ncccc3c2)on1)c1ccc(F)cc1 (configuration not stated)	-4	45*	8	16	0	0	57*	i
CN(c1ccccc1)S(=O)(=O)c1cccc(C(=O)Nc2cccc(C(=O)NC3CC3)c2)c1	2	51*	x	-9	x	-1	13*	i
N#CC1=C(N)N(c2ccc(F)cc2)C2=C(C1c1ccc(O)cc1)S(=O)(=O)CC2 (configuration not stated)	-4	-1	-1	22	x	x	x	x
CCN(CC)c1ncnc2c1ncn2[C@H]1CN(Cc2ccc(Cl)cc2)C[C@@H](CO)O1	29	x	x	x	x	x	x	x
Cc1cccc2nc(COc3ccc4ccccc4c3Br)cn12	-11	98*	-1	18	2	16	26*	i
CN(C(=O)COC(=O)c1cnc(Cl)c(Cl)c1)C1CCCCC1	18	23	x	5	0	3	x	x
COC(=O)c1cccc(Cn2c(Cl)c(/C=N/NC(=O)c3ccccc3Cl)sc2=O)c1	23	0	x	7	2	-4	x	x
